# In ChEMBL document CHEMBL1212742 (2010):
# Columns and labels:
# Type in all cases: functional
# [1] = test system: Mycobacterium tuberculosis; assay: Antimicrobial activity against wild type Mycobacterium tuberculosis 210 after 4 weeks; settings: Mycobacterium tuberculosis, 210, 672 h
# In short: (§1)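 Isogenic embB mutants made by allelic exchange in strain 210. PCR-built fragments carried the codon of interest; double-crossover colonies were screened by molecular beacon assay and confirmed by direct embB sequencing. MICs of EMB, INH and RIF were determined by radiometric Bactec 460TB and 7H10 agar proportion, alongside parent 210.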
# [2] = test system: Mycobacterium tuberculosis; assay: Antimicrobial activity against wild type Mycobacterium tuberculosis NJT210CGG-CAG after 4 weeks; settings: 672 h; in short: as §1
# [3] = test system: Mycobacterium tuberculosis; assay: Antimicrobial activity against wild type Mycobacterium tuberculosis 8C6 after 4 weeks by Bactec 460TB method; settings: 8C6, 672 h
# [4] = test system: Mycobacterium tuberculosis; assay: Antimicrobial activity against wild type Mycobacterium tuberculosis 8C6 after 4 weeks by 7H agar proportion method
# In short: (§2)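 EMB MIC by 7H10 agar proportion for clones selected from M. tuberculosis strain 210. About 10^9 cells from liquid culture (OD600 ~1.5, resuspended in 7H9) were plated on 7H10 with EMB at 8, 16 or 32 µg/ml final, incubated 37°C for 4 weeks. Colonies were subcultured in EMB-free 7H9 before testing, and embCAB was genotyped.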
# [5] = test system: Mycobacterium tuberculosis; assay: Antimicrobial activity against wild type Mycobacterium tuberculosis 8C3 after 4 weeks by Bactec 460TB method; settings: 8C3, 672 h
# [6] = test system: Mycobacterium tuberculosis; assay: Antimicrobial activity against wild type Mycobacterium tuberculosis 8C2 after 4 weeks by Bactec 460TB method; settings: 8C2, 672 h
# In short: (§3)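 EMB MIC by radiometric Bactec 460TB liquid method for clones from strain 210. The clones were selected on 7H10 containing 8, 16 or 32 µg/ml EMB final (~10^9 cells plated, 37°C, 4 weeks), then subcultured in 7H9 without EMB before MIC testing. embCAB was genotyped.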
# [7] = test system: Mycobacterium tuberculosis; assay: Antimicrobial activity against wild type Mycobacterium tuberculosis 8C2 after 4 weeks by 7H agar proportion method; in short: as §2
# [8] = test system: Mycobacterium tuberculosis; assay: Antimicrobial activity against wild type Mycobacterium tuberculosis 8C1 after 4 weeks by Bactec 460TB method; settings: 8C1, 672 h; in short: as §3
# [9] = test system: Mycobacterium tuberculosis; assay: Antimicrobial activity against wild type Mycobacterium tuberculosis 8C1 after 4 weeks by 7H agar proportion method; in short: as §2
# [10] = test system: Mycobacterium tuberculosis; assay: Antimicrobial activity against wild type Mycobacterium tuberculosis 210 after 4 weeks by Bactec 460TB method; settings: Mycobacterium tuberculosis, 210, 672 h
# In short: (§4)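 Parental M. tuberculosis strain 210 with no EMB exposure. EMB MIC determined in parallel by 7H10 agar proportion and radiometric Bactec 460TB.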
# [11] = test system: Mycobacterium tuberculosis; assay: Antimicrobial activity against wild type Mycobacterium tuberculosis 210 after 4 weeks by 7H agar proportion method; in short: as §4
# [12] = test system: Mycobacterium tuberculosis; assay: Antimicrobial activity against wild type Mycobacterium tuberculosis 16C10 after 4 weeks by 7H agar proportion method; in short: as §2
# [13] = test system: Mycobacterium tuberculosis; assay: Antimicrobial activity against wild type Mycobacterium tuberculosis 16C10 after 4 weeks by Bactec 460TB method; settings: 16C10, 672 h; in short: as §3
# [14] = test system: Mycobacterium tuberculosis; assay: Antimicrobial activity against wild type Mycobacterium tuberculosis 16C12 after 4 weeks by 7H agar proportion method; in short: as §2
# [15] = test system: Mycobacterium tuberculosis; assay: Antimicrobial activity against wild type Mycobacterium tuberculosis 16C12 assessed as inhibition of growth after 4 weeks by Bactec 460TB method; settings: 16C12, 672 h; in short: as §3
Compound,MIC [1],MIC [2],MIC [3],MIC [4],MIC [5],MIC [6],MIC [7],MIC [8],MIC [9],MIC [10],MIC [11],MIC [12],MIC [13],MIC [14],MIC [15]
NNC(=O)c1ccncc1 [ISONIAZID],0.05 µg/mL,0.05 µg/mL,,,,,,,,,,,,,
CC[C@@H](CO)NCCN[C@@H](CC)CO [ETHAMBUTOL],2 µg/mL,2 µg/mL,2 µg/mL,4 µg/mL,4 µg/mL,4 µg/mL,8 µg/mL,2 µg/mL,6 µg/mL,2 µg/mL,2 µg/mL,6 µg/mL,2 µg/mL,8 µg/mL,3 µg/mL
CO[C@H]1/C=C/O[C@@]2(C)Oc3c(C)c(O)c4c(O)c(c(/C=N/N5CCN(C)CC5)c(O)c4c3C2=O)NC(=O)/C(C)=C\C=C\[C@H](C)[C@H](O)[C@@H](C)[C@@H](O)[C@@H](C)[C@H](OC(C)=O)[C@@H]1C [RIFAMPIN],0.05 µg/mL,0.05 µg/mL,,,,,,,,,,,,,
